Assay results as given in ChEMBL document CHEMBL5543129, “Peptide Inhibitor Targeting the Extraterminal Domain in BRD4 Potently Suppresses Breast Cancer Both In Vitro and In Vivo” (J Med Chem, 2024).
The source made the active and inactive calls. No cut-off for these calls is given here. Square brackets hold non-standard residues; d marks the D form. Peptide text beside a SMILES is read from it. Hyp = O=C(O)[C@@H]1C[C@@H](O)CN1; Ahx = NCCCCCC(=O)O

Columns and labels:
[1] = molecular target: T1, von Hippel-Lindau disease tumor suppressor/Bromodomain-containing protein 4 (Homo sapiens) (UniProt O60885+P40337); assay: PROTAC activity at VHL/BDR4 ET domain in human MCF7 cells assessed as degradation by measuring fold change in remaining BRD4 level at 5 uM incubated for 24 hrs by immunoblotting analysis (reference value: […]); type: cell-based
T1 sequence (P40337 whole entry, looked up, other chains not shown, the tested form may be a part): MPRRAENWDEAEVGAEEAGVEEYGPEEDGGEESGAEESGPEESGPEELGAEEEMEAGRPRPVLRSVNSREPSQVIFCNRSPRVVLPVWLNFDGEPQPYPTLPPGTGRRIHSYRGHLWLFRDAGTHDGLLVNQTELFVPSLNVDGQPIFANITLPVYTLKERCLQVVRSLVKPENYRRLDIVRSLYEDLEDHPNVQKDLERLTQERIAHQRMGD

[2] = molecular target: T1, von Hippel-Lindau disease tumor suppressor/Bromodomain-containing protein 4 (Homo sapiens); assay: PROTAC activity at VHL/BDR4 ET domain in human MCF7 cells assessed as degradation by measuring fold change in remaining BRD4 level at 10 uM incubated for 24 hrs by immunoblotting analysis (reference value: […]); type: cell-based
[3] = molecular target: T2, von Hippel-Lindau disease tumor suppressor/Bifunctional arginine demethylase and lysyl-hydroxylase JMJD6 (Homo sapiens) (UniProt P40337+Q6NYC1); assay: Protac activity at VHL/JMJD6 in human MCF7 cells assessed as degradation by measuring fold change in remaining JMJD6 level at 10 uM incubated for 12 hrs by immunoblotting analysis (reference value: […]); type: cell-based
[4] = molecular target: T2, von Hippel-Lindau disease tumor suppressor/Bifunctional arginine demethylase and lysyl-hydroxylase JMJD6 (Homo sapiens); assay: Protac activity at VHL/JMJD6 in human MCF7 cells assessed as degradation by measuring fold change in remaining JMJD6 level at 10 uM incubated for 24 hrs in presence of MG132 by immunoblotting analysis (reference value: […]); type: cell-based
[5] = molecular target: T1, von Hippel-Lindau disease tumor suppressor/Bromodomain-containing protein 4 (Homo sapiens); assay: PROTAC activity at VHL/BDR4 ET domain in human MCF7 cells assessed as degradation by measuring fold change in remaining BRD4 level at 10 uM incubated for 24 hrs in presence of TAT-PiET by immunoblotting analysis relative to TAT/TAT-PROTAC; type: cell-based
Procedure, shortened: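 MCF7 cells are treated with PROTAC peptide (dose series, or 10 μM over a time course, or 10 μM with or without MG132 10 μM) for up to 24 h. Comparators are TAT, TAT-PiET, or TAT-PROTAC at 10 μM. BRD4 is measured by immunoblot, normalised to β-actin; three repeats.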

[6] = molecular target: T1, von Hippel-Lindau disease tumor suppressor/Bromodomain-containing protein 4 (Homo sapiens); assay: PROTAC activity at VHL/His-tagged BDR4 ET domain (601 to 683 residues) (unknown origin) transfected in MCF7 cells assessed as degradation by measuring fold change in remaining BRD4 level at 5 uM incubated for 24 hrs by immunoblotting analysis (reference value: […]); type: cell-based
[7] = molecular target: T1, von Hippel-Lindau disease tumor suppressor/Bromodomain-containing protein 4 (Homo sapiens); assay: PROTAC activity at VHL/His-tagged BDR4 ET domain (601 to 683 residues) (unknown origin) transfected in MCF7 cells assessed as degradation by measuring fold change in remaining BRD4 level at 10 uM incubated for 24 hrs by immunoblotting analysis (reference value: […]); type: cell-based
[8] = molecular target: T1, von Hippel-Lindau disease tumor suppressor/Bromodomain-containing protein 4 (Homo sapiens); assay: PROTAC activity at VHL/His-tagged BDR4 ET domain (601 to 683 residues) (unknown origin) transfected in MCF7 cells assessed as degradation by measuring fold change in remaining BRD4 level at 20 uM incubated for 24 hrs by immunoblotting analysis (reference value: […]); type: cell-based
[9] = molecular target: T1, von Hippel-Lindau disease tumor suppressor/Bromodomain-containing protein 4 (Homo sapiens); assay: PROTAC activity at VHL/His-tagged BDR4 ET domain (1 to 470 residues) (unknown origin) transfected in MCF7 cells assessed as degradation by measuring fold change in remaining BRD4 level at 20 uM incubated for 24 hrs by immunoblotting analysis (reference value: […]); type: cell-based
[10] = molecular target: T1, von Hippel-Lindau disease tumor suppressor/Bromodomain-containing protein 4 (Homo sapiens); assay: PROTAC activity at VHL/His-tagged BDR4 ET domain (471 to 730 residues) (unknown origin) transfected in MCF7 cells assessed as degradation by measuring fold change in remaining BRD4 level at 20 uM incubated for 24 hrs by immunoblotting analysis (reference value: […]); type: cell-based
[11] = molecular target: T1, von Hippel-Lindau disease tumor suppressor/Bromodomain-containing protein 4 (Homo sapiens); assay: PROTAC activity at VHL/His-tagged BDR4 […] (unknown origin) transfected in MCF7 cells assessed as degradation by measuring fold change in remaining BRD4 level at 10 uM incubated for 24 hrs by immunoblotting analysis (reference value: […]); type: cell-based
[12] = molecular target: T1, von Hippel-Lindau disease tumor suppressor/Bromodomain-containing protein 4 (Homo sapiens); assay: PROTAC activity at VHL/His-tagged BDR4 ET domain (1047 to 1362 residues) (unknown origin) transfected in MCF7 cells assessed as degradation by measuring fold change in remaining BRD4 level at 10 uM incubated for 24 hrs by immunoblotting analysis (reference value: […]); type: cell-based
MCF7 [13] = assay: Downregulation of […] gene expression in human MCF7 cells at 10 uM incubated for 6 hrs by RT-qPCR analysis; type: functional, cell-based
Procedure, shortened: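 Cells treated with peptide (10 μM) for 6 h; c-Myc, N-myc and CCND1 mRNA measured by RT-qPCR. Three biological repeats.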

MDA-MB-231 [14] = assay: Inhibition of colony formation in human MDA-MB-231 cells at 10 uM incubated for 2 weeks in presence of 5 uM JQ1 by crystal violet staining based assay; type: functional, cell-based
Procedure, shortened: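 Cells are seeded at 1 × 10^3/well and treated with peptide (10 μM) for 2 weeks, alone or with JQ1 5 μM, iJMJD6 10 μM, ICI 2.5 μM, or tamoxifen 3 μM (tamoxifen-resistant lines). Colonies are stained with crystal violet, dissolved in 10% acetic acid, and read at 590 nm. Three biological repeats.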

[15] = Toxicity in BALB/c mouse xenografted with human MDA-MB-231 cells assessed as change in lung morphology at 12.5 mg/kg, ip administered every 2 days in presence of 50 mg/kg JQ1; type: organism-based; conditions: in vivo, 48 h
Procedure, shortened: (§1)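 Female BALB/c nude mice (4–6 weeks) carried sc MDA-MB-231 xenografts (5 × 10^6 cells) and were randomized at about 50 mm3. Peptide (12.5 mg/kg ip in saline) and JQ1 (50 mg/kg ip, DMSO/10% HPBCD 1:10) were given every 2 days, alone or combined. Body weight was recorded, and heart, liver, spleen, lung and kidney morphology and weight were assessed.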

[16] = Toxicity in BALB/c mouse xenografted with human MDA-MB-231 cells assessed as change in spleen weight at 12.5 mg/kg, ip administered every 2 days in presence of 50 mg/kg JQ1; type: organism-based; conditions: in vivo, 48 h; procedure, shortened: as §1
MDA-MB-231 [17] = assay: Antiproliferative activity against human MDA-MB-231 cells at 10 uM incubated for 1 week in presence of JMJD6 inhibitor by CellTiter 96 Aqueous One Solution based assay; type: functional, cell-based; conditions: time 1.0 weeks
Procedure, shortened: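 Cells seeded at 2 × 10^3/well and treated with peptide (10 μM) alone or combined with JQ1 (5 μM), iJMJD6 (10 μM) or ICI (2.5 μM), as the line states. Viability read by MTS reagent, 1 h at 37 °C, A490. Three biological repeats.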

[18] = Downregulation of BRD4 protein expression in BALB/c mouse tumor xenografted with human MCF7 cells assessed as fold change in remaining BRD4 level at 25 mg/kg, ip administered every 2 days by immunoblotting analysis; type: functional
Procedure, shortened: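 Tumours taken from xenograft mice dosed with peptide at 25 mg/kg ip every 2 days. […] Three repeats.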

MCF7 [19] = assay: Cytotoxicity against human MCF7 cells incubated for 1 week by CellTiter 96 Aqueous One Solution based assay; type: functional, cell-based; conditions: MCF7, 168 h
Procedure, shortened: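 Cells (2 × 10^3/well, DMEM + 10% FBS, 37 °C, 5% CO2) treated with a concentration gradient of peptide for 1 week. MTS reagent added for 1 h, absorbance read at 490 nm, EC50 derived.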

Compound | fold change (FC) [1] | fold change (FC) [2] | fold change (FC) [3] | fold change (FC) [4] | fold change (FC) [5] | fold change (FC) [6] | fold change (FC) [7] | fold change (FC) [8] | fold change (FC) [9] | fold change (FC) [10] | fold change (FC) [11] | fold change (FC) [12] | Activity (MCF7 [13]) | inhibition (MDA-MB-231 [14]) | Activity [15] | Activity [16] | Activity (MDA-MB-231 [17]) | fold change (FC) [18] | EC50 (MCF7 [19])
CC[C@H](C)[C@H](NC(=O)[C@H](Cc1ccc(O)cc1)NC(=O)[C@@H]1C[C@@H](O)CN1C(=O)[C@H](C)NC(=O)[C@@H](NC(=O)CCCCCNC(=O)[C@H](CCC(=O)O)NC(=O)CNC(=O)[C@H](CS)NC(=O)[C@H](CCCCN)NC(=O)[C@H](Cc1ccccc1)NC(=O)[C@H](CCCCN)NC(=O)[C@H](CCC(N)=O)NC(=O)[C@H](CC(N)=O)NC(=O)[C@H](CCCNC(=N)N)NC(=O)[C@H](CCCNC(=N)N)NC(=O)[C@H](CCCNC(=N)N)NC(=O)[C@H](CCCNC(=N)N)NC(=O)[C@H](CCC(N)=O)NC(=O)[C@H](CCCNC(=N)N)NC(=O)[C@H](CCCNC(=N)N)NC(=O)[C@H](CCCCN)NC(=O)[C@H](CCCCN)NC(=O)[C@H](CCCNC(=N)N)NC(=O)CNC(=O)[C@@H](N)Cc1ccc(O)cc1)[C@@H](C)CC)C(=O)O (H-YGRKKRRQRRRRNQKFKCGE[Ahx]IA[Hyp]YI-OH) | 0.35 | 0.26 | 0.85 | 0.88 | 0.84 | 0.72 | 0.47 | 0.37 | 1.06 | 0.6 | 0.91 | 1 | Active | Active | Non-Toxic | Non-Toxic | Active | 0.16 | 
H-YGRKKRRQRRRRNQKFKCGE-OH |  |  |  |  |  |  |  |  |  |  |  |  | Active | Active | Non-Toxic | Non-Toxic | Active | 0.54 | 8.13 µM
